Screening results deposited in PubChem BioAssay by several laboratories.
Compounds with a hit are over-represented: about 1.9% of the library has one in this group of screens.
GRK2 inh: blocks RNA aptamer binding to human GRK2. P25098. bead flow cytometry, FAM-aptamer displacement from GRK2. inhibition of aptamer binding, % at 10 µM. 330,000 compounds, 0.59% hits;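 active = inhibition of aptamer binding above 40%, roughly 3 SD of noise, on plates passing a quality check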;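 also: median bead fluorescence of bound FAM aptamer so fluorescent compounds give negative values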
SR-BI HDL uptake: mouse SR-BI HDL lipid transfer inhibition; Q61009; ldlA[mSR-BI] CHO cells, DiI-HDL uptake fluorescence, 3 h; inhibition, % at 12.5 µM; 320,000 compounds, 0.96% hits; AID 488896;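 active = mean replicate inhibition of at least 70% and a set share of replicates each scoring 70 or more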
Rin1 Abl inh: human Rin1-Abl interaction inhibition; 360,000 compounds, 0.4% hits; P00519+Q13671; TR-FRET Rin1/Abl binding, biochemical; inhibition, % at 7.35 µM; in the data active = inhibition above about 5%, passing the limit was not always enough
Target sequence (P00519 whole entry, looked up): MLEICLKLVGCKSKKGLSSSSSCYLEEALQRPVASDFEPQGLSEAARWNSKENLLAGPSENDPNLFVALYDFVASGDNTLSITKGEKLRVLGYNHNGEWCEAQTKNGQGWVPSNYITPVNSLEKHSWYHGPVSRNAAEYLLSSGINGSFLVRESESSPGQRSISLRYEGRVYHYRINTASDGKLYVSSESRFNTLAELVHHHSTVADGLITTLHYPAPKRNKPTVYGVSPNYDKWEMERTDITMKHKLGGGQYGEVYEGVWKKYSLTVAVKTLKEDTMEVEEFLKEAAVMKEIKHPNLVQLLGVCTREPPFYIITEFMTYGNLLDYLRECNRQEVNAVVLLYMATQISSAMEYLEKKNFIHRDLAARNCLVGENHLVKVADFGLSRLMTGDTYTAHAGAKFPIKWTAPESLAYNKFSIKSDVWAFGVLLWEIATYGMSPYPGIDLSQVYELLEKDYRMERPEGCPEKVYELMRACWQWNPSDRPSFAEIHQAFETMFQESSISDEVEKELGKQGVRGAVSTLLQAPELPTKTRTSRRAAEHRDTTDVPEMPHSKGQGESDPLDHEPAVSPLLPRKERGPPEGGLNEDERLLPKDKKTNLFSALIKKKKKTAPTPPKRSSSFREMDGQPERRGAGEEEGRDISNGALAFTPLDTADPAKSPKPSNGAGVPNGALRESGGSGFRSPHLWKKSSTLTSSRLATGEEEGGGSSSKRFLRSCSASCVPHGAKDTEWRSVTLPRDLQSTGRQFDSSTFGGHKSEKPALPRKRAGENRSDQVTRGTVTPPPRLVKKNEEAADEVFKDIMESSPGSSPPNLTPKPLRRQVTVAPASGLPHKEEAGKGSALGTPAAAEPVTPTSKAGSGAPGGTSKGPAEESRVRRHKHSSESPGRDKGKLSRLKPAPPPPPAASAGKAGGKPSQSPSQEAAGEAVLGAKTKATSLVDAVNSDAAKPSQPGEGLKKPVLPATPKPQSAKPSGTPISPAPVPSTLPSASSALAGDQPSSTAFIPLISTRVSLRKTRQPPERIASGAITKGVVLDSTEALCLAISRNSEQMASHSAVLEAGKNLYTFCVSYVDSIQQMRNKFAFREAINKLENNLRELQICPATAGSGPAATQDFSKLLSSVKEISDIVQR
Target sequence (Q13671 whole entry, looked up): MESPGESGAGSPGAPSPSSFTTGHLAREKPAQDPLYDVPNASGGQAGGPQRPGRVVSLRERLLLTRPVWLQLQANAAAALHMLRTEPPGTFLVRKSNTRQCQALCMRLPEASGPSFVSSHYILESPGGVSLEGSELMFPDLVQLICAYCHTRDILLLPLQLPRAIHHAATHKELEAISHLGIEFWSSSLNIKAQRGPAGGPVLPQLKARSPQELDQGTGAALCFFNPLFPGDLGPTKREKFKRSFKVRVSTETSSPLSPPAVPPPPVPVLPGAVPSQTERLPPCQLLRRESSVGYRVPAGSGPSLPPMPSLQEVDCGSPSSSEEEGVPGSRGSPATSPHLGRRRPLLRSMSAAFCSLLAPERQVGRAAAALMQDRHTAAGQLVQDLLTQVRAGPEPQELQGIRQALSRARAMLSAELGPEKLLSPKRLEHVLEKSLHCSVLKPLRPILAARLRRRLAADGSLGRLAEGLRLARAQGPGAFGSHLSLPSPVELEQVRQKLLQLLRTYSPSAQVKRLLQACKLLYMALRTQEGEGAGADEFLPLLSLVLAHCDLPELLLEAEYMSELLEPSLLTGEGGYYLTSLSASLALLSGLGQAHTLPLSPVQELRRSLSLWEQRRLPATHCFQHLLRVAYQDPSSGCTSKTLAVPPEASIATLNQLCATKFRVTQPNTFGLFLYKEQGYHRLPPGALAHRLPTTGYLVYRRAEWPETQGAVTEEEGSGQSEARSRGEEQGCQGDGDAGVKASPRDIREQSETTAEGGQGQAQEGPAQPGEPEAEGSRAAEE
SR-BI uptake up: SR-BI HDL lipid transfer activation; CHO ldlA[mSR-BI] cells, DiI-HDL uptake fluorescence, 3 h; 100 = double the neutral-control signal; 320,000 compounds, 0.096% hits; activation, % at 12.5 µM; AID 504775;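 active = mean replicate activation of at least 60% and every replicate at or above 60%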
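Assay system: LDL receptor-deficient CHO ldlA cells overexpressing murine SR-BI / Medium: BSA-supplemented, HEPES-buffered Ham's F12, pH 7.4 / Probe or stimulus: DiI-labelled HDL at 10 µg/mL final / Timing: compound with DiI-HDL co-incubation, 3 h at 37 °C / Technique: bottom-read cell fluorescence after medium removal, ex 550/em 595 nm / Measure: HDL uptake via cellular fluorescence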
Rin1 Abl conf: confirmation of inhibitors of human Rin1-Abl interaction | shares compounds with Rin1 Abl inh | TR-FRET Rin1-Abl binding, purified proteins | inhibition, % at 7.35 µM | 1,300 compounds, 49% hits | AID 602124
GFP quench: quenches GFP fluorescence, counter-screen for Rin1-Abl inhibitors; shares compounds with Rin1 Abl inh; inhibitors/quenchers counterscreen; inhibition, % at 6.75 µM; 1,300 compounds, 8.5% hits; AID 602125;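 also: ABL1-eGFP fusion protein alone without its partner RIN1-SBP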
GFP quench DR: counter-screen for Rin1-Abl inhibitors: GFP quenchers, dose response. IC50, µM. shares compounds with Rin1 Abl inh. GFP fluorescence interference/quenching counterscreen. 230 tested, under 10 active; call rule not given here;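 also: ABL1-eGFP fusion protein alone without its RIN1 binding partner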
Large screens that a line does not name were inactive (follow-up assays come after a bar, where shown). Rule as the data show it, unless noted: active = inhibition above about 6.5%; inactive = the rest.

O=C(Cn1nnc(-c2ccc(F)cc2)n1)Nc1cccc(S(=O)(=O)N2CCCC2)c1	none
COC(=O)c1ccc(COC(=O)C23CC4CC(CC(O)(C4)C2)C3)o1	Rin1 Abl inh 19.7 | Rin1 Abl conf 16.7 | GFP quench inactive | GFP quench DR inactive
Cc1ccc(OCCCC(=O)N(C)CC(=O)Nc2ccccc2Cl)cc1	none
CCOC(=O)CCCCC(=O)c1[nH]c(=O)[nH]c1C[n+]1ccc(C)cc1	Rin1 Abl inh 22.8 | Rin1 Abl conf 29.5 | GFP quench inactive | GFP quench DR inactive
Cc1ccc(NC(=O)c2cc(NC(=O)c3ccco3)ccc2N2CCOCC2)cc1	none
CC1(C(=O)Nc2cccc3c2CCCC3)CCN1C(=O)Cc1ccccc1Cl (stereo not drawn)	none (no result: GRK2 inh, SR-BI HDL uptake, SR-BI uptake up)
Cc1ccc(C(=O)NC(=C(Cl)Cl)S(=O)(=O)c2ccccc2)cc1	none
CC1(C(=O)NS(=O)(=O)Cc2ccccc2C(F)(F)F)CCN1C(=O)Cc1ccsc1 (stereo not drawn)	none (no result: GRK2 inh, SR-BI HDL uptake, SR-BI uptake up)
Cc1ccc(Cl)cc1-c1cc(C(=O)N2CCc3ccccc3C2)[nH]n1	none (no result: GRK2 inh, SR-BI HDL uptake, SR-BI uptake up)
CC(=O)NCCNc1nc2cc(-c3ccc4c(ccn4C)c3)sc2c(=O)n1C	none (no result: GRK2 inh, SR-BI HDL uptake, SR-BI uptake up)
CC(NS(=O)(=O)c1ccc(Cl)cc1)C(=O)NCCC1=CCCCC1 (stereo not drawn)	none
Oc1c(Cl)cc(CN2CCOCC2)c2cccnc12	Rin1 Abl inh 7.4 | Rin1 Abl conf inactive | GFP quench inactive
O=C(Nc1ccc(S(=O)(=O)Nc2ccccc2)cc1)C1CC1	Rin1 Abl inh 11 | Rin1 Abl conf inactive | GFP quench inactive
OC[C@@H]1CN(Cc2cccnc2)C[C@H](n2cnc3c(N4CCCC4)ncnc32)O1	none (no result: GRK2 inh, SR-BI HDL uptake, SR-BI uptake up)
CCOC(=O)CCCCC(=O)c1[nH]c(=O)[nH]c1CN1CCOCC1	Rin1 Abl inh 80.0 | Rin1 Abl conf 88.1 | GFP quench inactive | GFP quench DR inactive
COC(=O)c1ccc(CSc2nnc(-c3c[nH]c4ccccc34)n2C)o1	Rin1 Abl inh 25.6 | Rin1 Abl conf 31.9 | GFP quench inactive | GFP quench DR inactive
O=[N+]([O-])c1nccn1CCCCCCN1CCOCC1	none (no result: GRK2 inh, SR-BI HDL uptake, SR-BI uptake up)
COc1ccc(OC)c(NC(=O)C(CC(C)C)NC(=O)C2CCCCC2)c1 (stereo not drawn)	none
CCOc1ccccc1NC(=S)N1C2CCC1CC(NC(=O)NC13CC4CC(CC(C4)C1)C3)C2 (stereo not drawn)	none
O=C1Nc2cccnc2N(C(=O)CCl)c2ccccc21	Rin1 Abl inh 43 | Rin1 Abl conf inactive | GFP quench inactive
O=C(CNC(=S)N(Cc1ccccc1Cl)C1CCCC1)NCCN1CCOCC1	none
C#CCOCCOCCOCCNc1nc(N2CCN(C(=O)CCCCCCCCCCNC(=O)Cn3cc(C[C@@H](C)O)nn3)CC2)nc(N2CCN(C(=O)CCCCCCCCCCNC(=O)[C@@H](CCSC)n3cc(CCO)nn3)CC2)n1	Rin1 Abl inh 16.6 | Rin1 Abl conf 15.7 | GFP quench inactive
CC(=O)Nc1ccc(NC(=O)C(C)OC(=O)C23CC4CC(CC(Cl)(C4)C2)C3)cc1 (stereo not drawn)	none
Oc1cccc(/C=N/NC(=S)Nc2cccnc2)c1O	none
Cc1ccccc1C(=O)N1CCC(C(=O)Nc2ccc(S(=O)(=O)N3CCCCC3)cc2)CC1	Rin1 Abl inh 12 | Rin1 Abl conf 7.8 | GFP quench inactive
COc1ccc(NC(=O)C2CCCN(c3ncnc4onc(-c5ccc(F)cc5)c34)C2)cc1 (stereo not drawn)	Rin1 Abl inh 9.2 | Rin1 Abl conf inactive | GFP quench inactive
COCCc1ncc(CN2CCC(C(=O)Nc3cccc(-c4cscn4)c3)CC2)cn1	Rin1 Abl inh 13.5 | Rin1 Abl conf 7.2 | GFP quench inactive
CC(NC(=O)c1cccc(F)c1)C1CC2CCC1C2 (stereo not drawn)	none
COc1ccc(NS(=O)(=O)c2ccc(OCC(=O)N3CCOCC3)cc2)cc1Cl	none
CC[n+]1c(C)n(C)c2cc(S(=O)(=O)N(C)C)ccc21	Rin1 Abl inh 8.9 | Rin1 Abl conf inactive | GFP quench inactive
COC(=O)c1ccc(-c2ccc(C(c3c(C)[nH][nH]c3=O)c3c(C)[nH][nH]c3=O)o2)cc1	none
C[C@H](CO)N1C[C@H](C)[C@@H](CN(C)Cc2ccc(-c3ccccc3)cc2)Oc2c(NS(=O)(=O)c3cccs3)cccc2C1=O	Rin1 Abl inh 16 | Rin1 Abl conf 16 | GFP quench inactive
COc1ccc(/C=N\NC(=O)c2cc(O)c(O)c(O)c2)cc1CN1CCN(c2ccc(F)cc2)CC1	Rin1 Abl inh 53 | Rin1 Abl conf 50 | GFP quench 11
NS(=O)(=O)c1ccc(-c2ccc(/C=C3\SC(=S)N(C4CCS(=O)(=O)C4)C3=O)o2)cc1 (stereo not drawn)	none
O=c1c(-c2ccccc2)coc2c(CN3CCCC3)c(O)ccc12	Rin1 Abl inh 5.9 | Rin1 Abl conf inactive | GFP quench inactive
Oc1ccc(/C=N/N=C/c2ccc(O)c(O)c2)cc1O	Rin1 Abl inh 23 | Rin1 Abl conf 57 | GFP quench 16
O=C(Nc1ccc2c(c1)OCO2)C1Cc2c(-c3ccc4c(c3)OCO4)ccnc2O1 (stereo not drawn)	none (no result: GRK2 inh, SR-BI HDL uptake, SR-BI uptake up)
Cc1ccc(-n2c(SCC(=O)N3Cc4ccccc4CC3C(=O)O)nnc2-c2cccnc2)c(C)c1 (stereo not drawn)	Rin1 Abl inh 7.0 | Rin1 Abl conf 18.1 | GFP quench inactive | GFP quench DR inactive
Cc1ccc(CNC(=O)CCS(=O)(=O)c2ccc3c(c2)oc(=O)n3C)cc1	none
Cc1ccc(F)c(S(=O)(=O)NC(=O)C2(C)CCN2C(=O)CCC2CCCC2)c1 (stereo not drawn)	none (no result: GRK2 inh, SR-BI HDL uptake, SR-BI uptake up)
CCOc1ccc(CCNC(=O)CN2C(=O)c3cccnc3Oc3ccc(C)cc32)cc1OCC	Rin1 Abl inh 36.3 | Rin1 Abl conf 41.1 | GFP quench inactive | GFP quench DR inactive
Oc1ccc(N=Nc2ccc3c(c2)OCCO3)c2cccnc12	Rin1 Abl inh 11.3 | Rin1 Abl conf 8.4 | GFP quench 8.1
CCOc1ccc(CCNC(=O)CN2C(=O)c3cccnc3Oc3ccc(Cl)cc32)cc1	Rin1 Abl inh 26.5 | Rin1 Abl conf 24.3 | GFP quench inactive | GFP quench DR inactive
COc1cc(NC(=O)CCl)ccc(=O)c1	none (no result: GRK2 inh, SR-BI HDL uptake, SR-BI uptake up)
O=C(NCc1ccccc1)c1ccccc1Br	Rin1 Abl inh 7.8 | Rin1 Abl conf inactive | GFP quench inactive
CCCCC[C@@H]1C=C(C(=O)O)[C@H](c2ccc(Cl)cc2)N1S(=O)(=O)c1ccc(C)cc1	Rin1 Abl inh 8.2 | Rin1 Abl conf inactive | GFP quench inactive
O=C(Nc1cccc(F)c1)c1cccnc1	none
Cc1cccc(N/N=C/c2ccc(O)c(O)c2O)c1	Rin1 Abl inh 26 (no result: SR-BI HDL uptake, SR-BI uptake up) | Rin1 Abl conf 23 | GFP quench 13
